{"source": "paper PMC8177775", "about": "(Cancer Science, 2021)", "test_system": "Japanese patients with solid tumors", "test": "Phase I dose-escalation study: safety, tolerability, DLT and MTD", "type": "in vivo, human", "conditions": "for Dose-limiting toxicities (DLTs): cycle 1", "summary_of_the_method": "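Oral test compound (tosylate salt) was given QD on days 1–21 of 28-day cycles in cohorts of 3–6 patients at 60, 90 or 120 mg. Escalation used a modified continual reassessment method (Bayesian logistic regression, escalation with overdose control). DLT window was cycle 1 (28 days). AEs were coded with MedDRA 18.0 and graded by CTCAE v4.0 (Japanese). Analysis covered patients receiving ≥1 dose.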", "key": {"[1]": {"conditions": "Cohort 1 60 mg/d (n = 3), All grades"}, "[2]": {"conditions": "Cohort 1 60 mg/d (n = 3), Grade ≥ 3"}, "[3]": {"conditions": "Cohort 2 90 mg/d (n = 11), All grades"}, "[4]": {"conditions": "Cohort 2 90 mg/d (n = 11), Grade ≥ 3"}, "[5]": {"conditions": "Cohort 3 120 mg/d (n = 4), All grades"}}, "note": "“Also recorded” adds a separate entry of the source."}
{"smiles": "CC1(C)CCC2(CC1)N[C@@H](C(=O)N[C@@H]1CC[C@@H](C(N)=O)OC1)[C@H](c1ccnc(Cl)c1F)[C@]21C(=O)Nc2cc(Cl)ccc21", "note": "[milademetan, Milademetan]", "values": [{"measurement": "Dose interruptions", "setting": "60 mg/day", "result": 2, "unit": "n"}, {"measurement": "Dose interruptions", "setting": "90 mg/day", "result": 5, "unit": "n"}, {"measurement": "Dose interruptions", "setting": "120 mg/day", "result": 3, "unit": "n"}, {"measurement": "Dose-limiting toxicities (DLTs)", "setting": "120 mg/day cohort", "result": "three events of platelet count decreased and one nausea; also recorded: Four DLTs were observed in four patients"}, {"measurement": "Dose-limiting toxicities (DLTs)", "setting": "60-mg and 90-mg cohorts", "result": "No DLTs occurred"}, {"measurement": "TEAE: Alanine aminotransferase increased", "setting": "[1]", "result": "1 (33.3) n (%)"}, {"measurement": "TEAE: Anemia", "setting": "[1]", "result": "0 (0.0) n (%)"}, {"measurement": "TEAE: Aspartate aminotransferase increased", "setting": "[1]", "result": "0 (0.0) n (%)"}, {"measurement": "TEAE: Constipation", "setting": "[1]", "result": "2 (66.7) n (%)"}, {"measurement": "TEAE: Decreased appetite", "setting": "[1]", "result": "2 (66.7) n (%)"}, {"measurement": "TEAE: Diarrhea", "setting": "[1]", "result": "0 (0.0) n (%)"}, {"measurement": "TEAE: Disease progression", "setting": "[1]", "result": "0 (0.0) n (%)"}, {"measurement": "TEAE: Fatigue", "setting": "[1]", "result": "2 (66.7) n (%)"}, {"measurement": "TEAE: Hypoalbuminemia", "setting": "[1]", "result": "1 (33.3) n (%)"}, {"measurement": "TEAE: Hyponatremia", "setting": "[1]", "result": "0 (0.0) n (%)"}, {"measurement": "TEAE: Hypophosphataemic rickets", "setting": "[1]", "result": "0 (0.0) n (%)"}, {"measurement": "TEAE: Jaundice cholestatic", "setting": "[1]", "result": "0 (0.0) n (%)"}, {"measurement": "TEAE: Lymphangiosis carcinomatosa", "setting": "[1]", "result": "1 (33.3) n (%)"}, {"measurement": "TEAE: Lymphocyte count decreased", "setting": "[1]", "result": "1 (33.3) n (%)"}, {"measurement": "TEAE: Nausea", "setting": "[1]", "result": "3 (100.0) n (%)"}, {"measurement": "TEAE: Neutrophil count decreased", "setting": "[1]", "result": "0 (0.0) n (%)"}, {"measurement": "TEAE: Platelet count decreased", "setting": "[1]", "result": "0 (0.0) n (%)"}, {"measurement": "TEAE: Pyrexia", "setting": "[1]", "result": "0 (0.0) n (%)"}, {"measurement": "TEAE: Sepsis", "setting": "[1]", "result": "0 (0.0) n (%)"}, {"measurement": "TEAE: Urinary tract infection", "setting": "[1]", "result": "0 (0.0) n (%)"}, {"measurement": "TEAE: Vomiting", "setting": "[1]", "result": "0 (0.0) n (%)"}, {"measurement": "TEAE: White blood cell count decreased", "setting": "[1]", "result": "1 (33.3) n (%)"}, {"measurement": "TEAE: Alanine aminotransferase increased", "setting": "[2]", "result": "0 (0.0) n (%)"}, {"measurement": "TEAE: Anemia", "setting": "[2]", "result": "0 (0.0) n (%)"}, {"measurement": "TEAE: Aspartate aminotransferase increased", "setting": "[2]", "result": "0 (0.0) n (%)"}, {"measurement": "TEAE: Constipation", "setting": "[2]", "result": "0 (0.0) n (%)"}, {"measurement": "TEAE: Decreased appetite", "setting": "[2]", "result": "0 (0.0) n (%)"}, {"measurement": "TEAE: Diarrhea", "setting": "[2]", "result": "0 (0.0) n (%)"}, {"measurement": "TEAE: Disease progression", "setting": "[2]", "result": "0 (0.0) n (%)"}, {"measurement": "TEAE: Fatigue", "setting": "[2]", "result": "0 (0.0) n (%)"}, {"measurement": "TEAE: Hypoalbuminemia", "setting": "[2]", "result": "0 (0.0) n (%)"}, {"measurement": "TEAE: Hyponatremia", "setting": "[2]", "result": "0 (0.0) n (%)"}, {"measurement": "TEAE: Hypophosphataemic rickets", "setting": "[2]", "result": "0 (0.0) n (%)"}, {"measurement": "TEAE: Jaundice cholestatic", "setting": "[2]", "result": "0 (0.0) n (%)"}, {"measurement": "TEAE: Lymphangiosis carcinomatosa", "setting": "[2]", "result": "1 (33.3) n (%)"}, {"measurement": "TEAE: Lymphocyte count decreased", "setting": "[2]", "result": "0 (0.0) n (%)"}, {"measurement": "TEAE: Nausea", "setting": "[2]", "result": "0 (0.0) n (%)"}, {"measurement": "TEAE: Neutrophil count decreased", "setting": "[2]", "result": "0 (0.0) n (%)"}, {"measurement": "TEAE: Platelet count decreased", "setting": "[2]", "result": "0 (0.0) n (%)"}, {"measurement": "TEAE: Pyrexia", "setting": "[2]", "result": "0 (0.0) n (%)"}, {"measurement": "TEAE: Sepsis", "setting": "[2]", "result": "0 (0.0) n (%)"}, {"measurement": "TEAE: Urinary tract infection", "setting": "[2]", "result": "0 (0.0) n (%)"}, {"measurement": "TEAE: Vomiting", "setting": "[2]", "result": "0 (0.0) n (%)"}, {"measurement": "TEAE: White blood cell count decreased", "setting": "[2]", "result": "0 (0.0) n (%)"}, {"measurement": "TEAE: Alanine aminotransferase increased", "setting": "[3]", "result": "1 (9.1) n (%)"}, {"measurement": "TEAE: Anemia", "setting": "[3]", "result": "7 (63.6) n (%)"}, {"measurement": "TEAE: Aspartate aminotransferase increased", "setting": "[3]", "result": "2 (18.2) n (%)"}, {"measurement": "TEAE: Constipation", "setting": "[3]", "result": "2 (18.2) n (%)"}, {"measurement": "TEAE: Decreased appetite", "setting": "[3]", "result": "6 (54.5) n (%)"}, {"measurement": "TEAE: Diarrhea", "setting": "[3]", "result": "3 (27.3) n (%)"}, {"measurement": "TEAE: Disease progression", "setting": "[3]", "result": "0 (0.0) n (%)"}, {"measurement": "TEAE: Fatigue", "setting": "[3]", "result": "6 (54.5) n (%)"}, {"measurement": "TEAE: Hypoalbuminemia", "setting": "[3]", "result": "6 (54.5) n (%)"}, {"measurement": "TEAE: Hyponatremia", "setting": "[3]", "result": "3 (27.3) n (%)"}, {"measurement": "TEAE: Hypophosphataemic rickets", "setting": "[3]", "result": "1 (9.1) n (%)"}, {"measurement": "TEAE: Jaundice cholestatic", "setting": "[3]", "result": "1 (9.1) n (%)"}, {"measurement": "TEAE: Lymphangiosis carcinomatosa", "setting": "[3]", "result": "0 (0.0) n (%)"}, {"measurement": "TEAE: Lymphocyte count decreased", "setting": "[3]", "result": "1 (9.1) n (%)"}, {"measurement": "TEAE: Nausea", "setting": "[3]", "result": "7 (63.6) n (%)"}, {"measurement": "TEAE: Neutrophil count decreased", "setting": "[3]", "result": "3 (27.3) n (%)"}, {"measurement": "TEAE: Platelet count decreased", "setting": "[3]", "result": "8 (72.7) n (%)"}, {"measurement": "TEAE: Pyrexia", "setting": "[3]", "result": "3 (27.3) n (%)"}, {"measurement": "TEAE: Sepsis", "setting": "[3]", "result": "0 (0.0) n (%)"}, {"measurement": "TEAE: Urinary tract infection", "setting": "[3]", "result": "1 (9.1) n (%)"}, {"measurement": "TEAE: Vomiting", "setting": "[3]", "result": "3 (27.3) n (%)"}, {"measurement": "TEAE: White blood cell count decreased", "setting": "[3]", "result": "6 (54.5) n (%)"}, {"measurement": "TEAE: Alanine aminotransferase increased", "setting": "[4]", "result": "1 (9.1) n (%)"}, {"measurement": "TEAE: Anemia", "setting": "[4]", "result": "3 (27.3) n (%)"}, {"measurement": "TEAE: Aspartate aminotransferase increased", "setting": "[4]", "result": "0 (0.0) n (%)"}, {"measurement": "TEAE: Constipation", "setting": "[4]", "result": "0 (0.0) n (%)"}, {"measurement": "TEAE: Decreased appetite", "setting": "[4]", "result": "0 (0.0) n (%)"}, {"measurement": "TEAE: Diarrhea", "setting": "[4]", "result": "0 (0.0) n (%)"}, {"measurement": "TEAE: Disease progression", "setting": "[4]", "result": "0 (0.0) n (%)"}, {"measurement": "TEAE: Fatigue", "setting": "[4]", "result": "0 (0.0) n (%)"}, {"measurement": "TEAE: Hypoalbuminemia", "setting": "[4]", "result": "0 (0.0) n (%)"}, {"measurement": "TEAE: Hyponatremia", "setting": "[4]", "result": "1 (9.1) n (%)"}, {"measurement": "TEAE: Hypophosphataemic rickets", "setting": "[4]", "result": "1 (9.1) n (%)"}, {"measurement": "TEAE: Jaundice cholestatic", "setting": "[4]", "result": "1 (9.1) n (%)"}, {"measurement": "TEAE: Lymphangiosis carcinomatosa", "setting": "[4]", "result": "0 (0.0) n (%)"}, {"measurement": "TEAE: Lymphocyte count decreased", "setting": "[4]", "result": "0 (0.0) n (%)"}, {"measurement": "TEAE: Nausea", "setting": "[4]", "result": "0 (0.0) n (%)"}, {"measurement": "TEAE: Neutrophil count decreased", "setting": "[4]", "result": "0 (0.0) n (%)"}, {"measurement": "TEAE: Platelet count decreased", "setting": "[4]", "result": "1 (9.1) n (%)"}, {"measurement": "TEAE: Pyrexia", "setting": "[4]", "result": "0 (0.0) n (%)"}, {"measurement": "TEAE: Sepsis", "setting": "[4]", "result": "0 (0.0) n (%)"}, {"measurement": "TEAE: Urinary tract infection", "setting": "[4]", "result": "1 (9.1) n (%)"}, {"measurement": "TEAE: Vomiting", "setting": "[4]", "result": "0 (0.0) n (%)"}, {"measurement": "TEAE: White blood cell count decreased", "setting": "[4]", "result": "0 (0.0) n (%)"}, {"measurement": "TEAE: Alanine aminotransferase increased", "setting": "[5]", "result": "2 (50.0) n (%)"}, {"measurement": "TEAE: Anemia", "setting": "[5]", "result": "2 (50.0) n (%)"}, {"measurement": "TEAE: Aspartate aminotransferase increased", "setting": "[5]", "result": "2 (50.0) n (%)"}, {"measurement": "TEAE: Constipation", "setting": "[5]", "result": "1 (25.0) n (%)"}, {"measurement": "TEAE: Decreased appetite", "setting": "[5]", "result": "3 (75.0) n (%)"}, {"measurement": "TEAE: Diarrhea", "setting": "[5]", "result": "2 (50.0) n (%)"}, {"measurement": "TEAE: Disease progression", "setting": "[5]", "result": "1 (25.0) n (%)"}, {"measurement": "TEAE: Fatigue", "setting": "[5]", "result": "1 (25.0) n (%)"}, {"measurement": "TEAE: Hypoalbuminemia", "setting": "[5]", "result": "1 (25.0) n (%)"}, {"measurement": "TEAE: Hyponatremia", "setting": "[5]", "result": "2 (50.0) n (%)"}]}
